Assay results reported in article PMC8919593 (Journal of neuroscience research, 2021).

Assays:
primary mouse microglia [1] = assay: Flow cytometric assay of microglial viability; type: cell-based; conditions: 1 μM inhibitor, with or without 1 ng/ml IFNγ, 24 hr; Figure S2
primary mouse microglia [2] = assay: qRT-PCR of homeostatic and DAM genes in primary microglia; type: cell-based; conditions: dose ranges between 4 and 50 nM, IFNγ-stimulated conditions; Figure S6
Method in brief: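 Mouse brain microglia were purified by CD11b+ MACS selection, plated on poly-L-lysine and cultured at 37°C. After 24 hr, half the medium was replaced and the ERK1/2 inhibitor added. Cells were preincubated 1 hr, then stimulated with 1 ng/ml IFNγ for 24 hr, matching the NanoString culture conditions. RNA was isolated and checked for concentration and purity by spectrophotometry before qRT-PCR.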

primary mouse microglia [3] = assay: Microglia-neuron coculture assay of neuronal phagocytosis; type: cell-based; conditions: 1 μM inhibitor, without IFNγ treatment; 24 hr coculture; Figure 5e
ERK1 = conditions: read-out: IC50 for ERK1; ref Morris et al., 2013; cited from earlier work
ERK2 = conditions: read-out: IC50 for ERK2; ref Morris et al., 2013; cited from earlier work

## O=C(Nc1ccc2[nH]nc(-c3ccncc3)c2c1)[C@@H]1CCN(CC(=O)N2CCN(c3ccc(-c4ncccn4)cc3)CC2)C1 [SCH772984]
Primary mouse microglia [1]
  cell health and viability of microglia: minimally impacted cell health and viability
Primary mouse microglia [2]
  gene expression of Ptgs2 (pro-inflammatory DAM gene): inhibited gene expression of Ptgs2
Primary mouse microglia [3]
  microglial phagocytosis of N2a cells: significantly reduced microglial phagocytosis of N2a cells
ERK1
  IC50: 4 nM
ERK2
  IC50: 1 nM
